Assay results as given in ChEMBL document CHEMBL5338825, “Structure-Based Discovery of Inhibitors of the SARS-CoV-2 Nsp14 N7-Methyltransferase” (J Med Chem, 2023).
Activity calls are given as the source filed them. No cut-off for these calls is given here.

Assays:
Bacteria [1] = assay: Inhibition of beta-lactamase AmpC (unknown origin) pre-incubated with compound for 5 mins followed by substrate addition and measured after 1.5 mins by absorbance based plate reader analysis; conditions: time 6.5 min
In short: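 AmpC at 2 nM preincubated 5 min with compound at room temperature in 50 mM KPi, pH 7.0, with 1% v/v DMSO. Started with 50 μM CENTA (read at 405 nm) or 50 μM nitrocefin (read at 490 nm), monitored 1 min 30 s. Initial rate taken as % of DMSO control. Top concentration in triplicate; eight-point half-log curves in triplicate where inhibition exceeded 40%.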

[2] = target: Replicase polyprotein 1ab (Severe acute respiratory syndrome coronavirus 2, UniProt P0DTD1); assay: (§1) Inhibition of N-terminal 6His/SUMO-tagged SARS-CoV-2 NSP14 expressed in Escherichia coli Rosetta 2 (DE3) PlysS cells using 5'GpppACCCCCCCCC-Biotin 3' and 3H-SAM as substrates incubated for 30 mins by TopCount scintillation proximity assay
Homo sapiens [3] = organism: Homo sapiens; assay: Inhibition of MDH (unknown origin) using oxaloacetic acid as substrate preincubated with compound for 5 mins followed by substrate addition and measured after 1.5 min in the presence of NADH by absorbance based plate reader analysis; conditions: time 6.5 min
In short: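 MDH assay at room temperature in 50 mM KPi, pH 7.0, with 1% v/v DMSO final. Compound preincubated 5 min with 2 nM enzyme. Reaction started with 200 μM NADH plus 200 μM oxaloacetic acid, and absorbance followed at 340 nm for 1 min 30 s. Initial rate divided by the DMSO control rate. Single top concentration in triplicate; eight-point half-log curves in triplicate where inhibition exceeded 40%.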

[4] = Aggregation property of the compound in KPi buffer at pH 7.0 assessed as formation of colloid-like particles by dynamic light scattering analysis; assay type: physicochemical
In short: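 Compounds diluted as 8-point half-log series in filtered 50 mM KPi, pH 7.0, with 1% v/v DMSO final. Particles detected by dynamic light scattering, triplicate at each concentration. CAC taken as the intersection of separate nonlinear fits to aggregating (>10^6 scattering intensity) and non-aggregating data.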

Homo sapiens [5] = organism: Homo sapiens; assay: Inhibition of MDH (unknown origin) using oxaloacetic acid as substrate preincubated with compound for 5 mins followed by substrate addition and measured after 1.5 min in the presence of NADH and 0.01% Triton-X 100 by absorbance based plate reader analysis; conditions: time 6.5 min
In short: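 Detergent-reversal MDH assay: 50 mM KPi, pH 7.0, with 1% v/v DMSO and 0.01% v/v Triton X-100. Enzyme at 2 nM preincubated 5 min with compound, then started with 200 μM NADH plus 200 μM oxaloacetate. A340 read for 1 min 30 s, rate normalised to DMSO control. Eight-point half-log curves in triplicate.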

Bacteria [6] = assay: Inhibition of beta-lactamase AmpC (unknown origin) pre-incubated with compound for 5 mins followed by substrate addition and measured after 1.5 mins in the presence of 0.01% Triton-X 100 by absorbance based plate reader analysis; conditions: time 6.5 min
In short: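 AmpC detergent-reversal assay: 50 mM KPi, pH 7.0, with 1% v/v DMSO and 0.01% v/v Triton X-100. Enzyme at 2 nM preincubated 5 min with compound, then 50 μM CENTA (405 nm) or nitrocefin (490 nm) added. Absorbance followed for 1 min 30 s and rate normalised to DMSO. Eight-point half-log curves in triplicate.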

[7] = target: Replicase polyprotein 1ab (Severe acute respiratory syndrome coronavirus 2) (UniProt P0DTD1); assay: Inhibition of N-terminal 6His/SUMO-tagged SARS-CoV-2 NSP14 expressed in Escherichia coli Rosetta 2 (DE3) PlysS cells using 5'GpppACCCCCCCCC-Biotin 3' and 3H-SAM as substrates at 100 uM incubated for 30 mins by TopCount scintillation proximity assay relative to control
[8] = target: Replicase polyprotein 1ab (Severe acute respiratory syndrome coronavirus 2) (UniProt P0DTD1); assay: Inhibition of N-terminal 6His/SUMO-tagged SARS-CoV-2 NSP14 expressed in Escherichia coli Rosetta 2 (DE3) PlysS cells using 5'GpppACCCCCCCCC-Biotin 3' and 3H-SAM as substrates at 300 uM incubated for 30 mins by TopCount scintillation proximity assay relative to control
[9] = target: Replicase polyprotein 1ab (Severe acute respiratory syndrome coronavirus 2) (UniProt P0DTD1); assay: Irreversible covalent inhibition of N-terminal 6His/SUMO-tagged SARS-CoV-2 NSP14 expressed in Escherichia coli Rosetta 2 (DE3) PlysS cells using 5'GpppACCCCCCCCC-Biotin 3' and 3H-SAM as substrates assessed as adduct formation at 50 uM measured upto 18 hrs by mass spectrometric analysis
In short: (§2)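 1 μM enzyme held alone or with 50 or 500 μM compound at room temperature. Sampled at 0, 2, 4, 8 and 18 h by QTof MS in 0.05% formic acid; intact mass deconvoluted from 700–1400 m/z.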

[10] = target: Replicase polyprotein 1ab (Severe acute respiratory syndrome coronavirus 2) (UniProt P0DTD1); assay: Irreversible covalent inhibition of N-terminal 6His/SUMO-tagged SARS-CoV-2 NSP14 expressed in Escherichia coli Rosetta 2 (DE3) PlysS cells using 5'GpppACCCCCCCCC-Biotin 3' and 3H-SAM as substrates assessed as adduct formation at 500 uM measured upto 18 hrs by mass spectrometric analysis; in short: as §2
[11] = target: Replicase polyprotein 1ab (Severe acute respiratory syndrome coronavirus 2) (UniProt P0DTD1); assay: Competitive inhibition of N-terminal 6His/SUMO-tagged SARS-CoV-2 NSP14 expressed in Escherichia coli Rosetta 2 (DE3) PlysS cells using 5'GpppACCCCCCCCC-Biotin 3' and 3H-SAM as substrates at increasing concentration incubated for 30 mins by TopCount scintillation proximity assay
In short: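 Competition pattern read from IC50 shifts. […] Separately, SAM fixed at 1.25 μM (5× Km) with RNA varied up to 0.5 μM (10× Km). A linear rise of IC50 with substrate concentration was taken as competitive inhibition.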

[12] = target: Replicase polyprotein 1ab (Severe acute respiratory syndrome coronavirus 2) (UniProt P0DTD1); assay: Reversible inhibition of N-terminal 6His/SUMO-tagged SARS-CoV-2 NSP14 expressed in Escherichia coli Rosetta 2 (DE3) PlysS cells using 5'GpppACCCCCCCCC-Biotin 3' and 3H-SAM as substrates at increasing concentration incubated for 30 mins by TopCount scintillation proximity assay
[13] = target: Replicase polyprotein 1ab (Severe acute respiratory syndrome coronavirus 2) (UniProt P0DTD1); assay: Irreversible covalent inhibition of N-terminal 6His/SUMO-tagged SARS-CoV-2 NSP14 expressed in Escherichia coli Rosetta 2 (DE3) PlysS cells using 5'GpppACCCCCCCCC-Biotin 3' and 3H-SAM as substrates assessed as adduct formation incubated for 2 hrs by mass spectrometric analysis
In short: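 Nsp14 incubated with 20-fold molar excess of compound for 2 h at 20 °C, then taken into 0.1% formic acid. Separated by HPLC on a 5–95% acetonitrile/water gradient and analysed by ESI time-of-flight MS for protein mass shift.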

[14] = target: Replicase polyprotein 1ab (Severe acute respiratory syndrome coronavirus 2) (UniProt P0DTD1); assay: Inhibition of N-terminal 6His/SUMO-tagged SARS-CoV-2 NSP14 expressed in Escherichia coli Rosetta 2 (DE3) PlysS cells using 5'GpppACCCCCCCCC-Biotin 3' and 3H-SAM as substrates at 30 to 50 uM incubated for 30 mins by TopCount scintillation proximity assay relative to control; conditions: dose 30-50 µM
[15] = target: Replicase polyprotein 1ab (Severe acute respiratory syndrome coronavirus 2) (UniProt P0DTD1); assay: Non-covalent inhibition of N-terminal 6His/SUMO-tagged SARS-CoV-2 NSP14 expressed in Escherichia coli Rosetta 2 (DE3) PlysS cells using 5'GpppACCCCCCCCC-Biotin 3' and 3H-SAM as substrates incubated for 30 mins by TopCount scintillation proximity assay
In short: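 Radiometric N7-MTase assay tracking [3H]-methyl transfer from SAM onto the cap of […] RNA, run with 0.01% v/v Triton X-100. Concentration–response in triplicate to give IC50.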

[16] = target: Replicase polyprotein 1ab (Severe acute respiratory syndrome coronavirus 2) (UniProt P0DTD1); assay: as §1

SMILES	IC50 [2] [µM]	inhibition (Homo sapiens [3])	Activity [4]	inhibition [8] [%]	also measured
N#Cc1c(C(=O)NCc2ccc(O)c([N+](=O)[O-])c2)[nH]c2ccccc12	27	Active	Active	–	inhibition (Bacteria [1]): Active; inhibition (Homo sapiens [5]): inactive; inhibition (Bacteria [6]): inactive
CN(C)c1cncc(NC(=O)c2ccc(C=O)cc2O)c1	12	inactive	–	–	inhibition (Bacteria [1]): inactive; inhibition [7]: > 50%
O=C(NC1CSC1)c1ncnn2cccc12	62	–	Active	> 50	–
Cn1c(C(=O)NCc2ccc(O)c([N+](=O)[O-])c2)c(Br)c2ccccc21	19	Active	Active	–	inhibition (Bacteria [1]): Active; inhibition (Homo sapiens [5]): inactive; inhibition (Bacteria [6]): inactive
C=C(Cl)COC(=O)c1cnc2[nH]ccc2c1	31	Active	–	> 50	–
Cn1ncc(N)c1-c1cc2ccccc2[nH]1	341	–	Active	> 50	–
C=CC(=O)NCC(=O)C(=O)N1CCC(C2C(=O)Nc3cc(Cl)ccc32)CC1 (stereo not given)	7	–	–	–	inhibition [9]: Active
Cc1c(C(=O)/C=C/c2cc(Br)c(O)cc2F)c(C#N)c2n1CCC2	–	Active	Active	–	inhibition (Bacteria [1]): Active; inhibition (Homo sapiens [5]): inactive; inhibition (Bacteria [6]): inactive
CCc1c(C(=O)/C=C/c2ccc(O)c([N+](=O)[O-])c2)oc2ccccc12	25	–	–	–	–
C#Cc1cccc(NC(=O)c2cccc(-c3cnc4[nH]c(=O)n(C)c4c3)c2)c1	–	inactive	–	–	inhibition (Bacteria [1]): inactive; CAC [4]: 10 µM
C=CC(=O)NCCC(=O)N1CCC(C2C(=O)Nc3cc(Cl)ccc32)CC1 (stereo not given)	32	–	–	–	inhibition [7]: > 50%; inhibition [10]: Active
COc1cc(F)cc(NC(=O)c2cccc(-c3cnc4[nH]c(=O)n(C)c4c3)c2)c1	14	–	–	–	–
CC(C)SCn1cnc2cnn(C)c2c1=O	59	Active	Active	> 50	inhibition (Homo sapiens [5]): inactive
O=Cc1nc2ccccn2c1C=C1COC1	11	–	–	–	inhibition [7]: > 50%
Cc1nc2ncc(-c3c[nH]nn3)cc2[nH]1	127	–	Active	> 50	–
Nc1cn2cc(-c3cscc3Cl)ncc2n1	78	–	–	> 50	–
Cn1c(=O)[nH]c2ncc(-c3cccc(C(=O)Nc4ccc(Cl)c(CO)c4)c3)cc21	15	–	–	–	–
N#Cc1cncc(NCc2cc(Br)c[nH]2)n1	60	–	–	> 50	–
Oc1ccccc1-c1ncnc2[nH]ccc12	12	Active	–	> 50	inhibition (Bacteria [1]): Active; inhibition [11]: Active; inhibition [12]: Active; inhibition (Homo sapiens [5]): inactive
C=CC(=O)N(C)c1ccc(C(=O)Nc2ccc(-c3cn4ccsc4n3)cc2)cc1	39	–	–	–	inhibition [7]: > 50%; inhibition [13]: inactive
Cc1cc(C(=O)Nc2cccc(N3CCNC3=O)c2C)sc1C=O	3.5	–	–	–	inhibition [7]: > 50%
O=Cc1cc(F)c(C(=O)Nc2cc(Cl)c3c(c2)OCCO3)cc1F	25	–	–	–	inhibition [7]: > 50%
Cn1c(=O)[nH]c2ncc(-c3cccc(C(=O)Nc4cccc(C#N)c4)c3)cc21	20	inactive	–	–	inhibition (Bacteria [1]): inactive; inhibition [14]: > 50%; inhibition [15]: Active; CAC [4]: 10 µM
CN(Cc1ccncc1)c1cc(Br)ncn1	170	–	Active	> 50	–
CCC(=O)NCCC(=O)N1CCC(C2C(=O)Nc3cc(Cl)ccc32)CC1 (stereo not given)	–	–	–	–	inhibition [16]: inactive
O=C(OCc1cn2cc(Br)ccc2n1)c1cc(-c2ccco2)[nH]n1	6	–	–	–	–
